In ChEMBL document CHEMBL1177852, “Design and preparation of aza-analogues of benzo[c]phenanthridine framework with cytotoxic and antiplasmodial activities” (Eur J Med Chem, 2010):

Columns and labels:
[1] = test system: Plasmodium falciparum; assay: Antiplasmodial activity against chloroquine-resistant Plasmodium falciparum FcB1/Columbia after 48 hrs; format: functional, organism-based
How it was run: (§1)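 P. falciparum cultured by Trager–Jensen method with modifications; cultures synchronized by 5% D-sorbitol lysis. Parasites incubated with compound at increasing dilutions for 48 h; growth read out as [3H]hypoxanthine incorporation.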

[2] = test system: Vero; assay: Cytotoxicity against african green monkey Vero cells after 48 hrs by [3H]hypoxanthine incorporation assay; format: cell-based; settings: Chlorocebus sabaeus
How it was run: (§2)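 MCF7 and Vero cells cultured as for P. falciparum, but with 5% fetal calf serum in place of 5% human serum. Drugs added at various concentrations; growth measured by [3H]hypoxanthine incorporation after 48 h incubation.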

[3] = test system: Plasmodium falciparum; assay: Antiplasmodial activity against chloroquine-sensitive Plasmodium falciparum F32 after 48 hrs; format: functional, organism-based; settings: F32, 48 h; how it was run: as §1
[4] = test system: MCF7; assay: Cytotoxicity against human MCF7 cells after 48 hrs by [3H]hypoxanthine incorporation assay; format: functional, cell-based; how it was run: as §2

| Structure (SMILES) | IC50 [1] | IC50 [2] | IC50 [3] | IC50 [4] |
| --- | --- | --- | --- | --- |
| Cn1c(=O)c2ccccc2c2ccc3cnccc3c21 | 54.8 µM | 2.3 µM | 61 µM | 11.9 µM |
| Cn1c(=O)c2ccccc2c2ccc3ncccc3c21 | 22.3 µM | 3.5 µM | 17.6 µM | 12.5 µM |
| Cn1c(=O)c2ccccc2c2cc3ncccc3cc21 | 154 µM | 2.85 µM | 123 µM | 0.6 µM |
| COc1cccc2c1C(=O)c1c(O)c3c(c(O)c1C2=O)C[C@@](O)(C(=O)CO)C[C@@H]3O[C@H]1C[C@H](N)[C@H](O)[C@H](C)O1 [DOXORUBICIN] |  | 7.4 µM |  | 0.41 µM |
| Cn1c(=O)c2ccccc2c2nc3ccccc3cc21 | 181 µM | 42 µM | 355 µM | 154 µM |
| Cn1c(=O)c2ccccc2c2ccc3cccnc3c21 | 38.2 µM | 3.35 µM | 36.3 µM | 16.5 µM |
| Cn1c(=O)c2ccccc2c2c3ccccc3ncc21 | 14.8 µM | 22.3 µM | 32.7 µM | 30.9 µM |
| Cn1c(=O)c2ccccc2c2c3cccnc3ccc21 | 80.7 µM | 1.75 µM | 96.1 µM | 11.5 µM |
